In brackets after ≈: the same amount, converted by molar mass. Activity calls are given as the source filed them. The rule behind the calls is not given here.
Assays:
[1] = biological target: Bifunctional dihydrofolate reductase-thymidylate synthase (Plasmodium falciparum K1, UniProt P13922, A16V/S108T); experiment: Inhibition constant against PfDHFR (Plasmodium falciparum dihydrofolate reductase) with double (A16V + S108T) mutations
Procedure, shortened: (§1)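 Recombinant wild-type or mutant PfDHFR, expressed in bacteria (induction at 20 °C for 20 h) and purified on methotrexate-Sepharose. Spectrophotometric assay in 50 mM TES pH 7.0, 75 mM β-mercaptoethanol, 1 mg/mL BSA, with 100 μM each H2-folate and NADPH. Started with enzyme (0.6–1 nM). Ki from IC50 = Ki(1+[S]/Km), assuming competitive binding.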

[2] = biological target: Bifunctional dihydrofolate reductase-thymidylate synthase (Plasmodium falciparum K1, UniProt P13922, C59R/I164L/N51I/S108N); experiment: Inhibition constant against PfDHFR (Plasmodium falciparum dihydrofolate reductase) with quadruple (N51I + C59R + S108N + I164L) mutations; procedure, shortened: as §1
[3] = biological target: Bifunctional dihydrofolate reductase-thymidylate synthase (Plasmodium falciparum K1, UniProt P13922, A16V); experiment: Inhibition constant against PfDHFR (Plasmodium falciparum dihydrofolate reductase) with single A16V mutation; procedure, shortened: as §1
[4] = biological target: Bifunctional dihydrofolate reductase-thymidylate synthase (Plasmodium falciparum K1, UniProt P13922, S108T); experiment: Inhibition constant against PfDHFR (Plasmodium falciparum dihydrofolate reductase) with single S108T mutation; procedure, shortened: as §1
[5] = biological target: Bifunctional dihydrofolate reductase-thymidylate synthase (Plasmodium falciparum K1, UniProt P13922, C59R/I164L/S108N); experiment: Inhibition constant against PfDHFR (Plasmodium falciparum dihydrofolate reductase) with triple (C59R + S108N + I164L) mutations; procedure, shortened: as §1
[6] = biological target: Bifunctional dihydrofolate reductase-thymidylate synthase (Plasmodium falciparum K1, UniProt P13922); experiment: Inhibition constant against wild-type PfDHFR (Plasmodium falciparum dihydrofolate reductase); procedure, shortened: as §1
[7] = biological target: Bifunctional dihydrofolate reductase-thymidylate synthase (Plasmodium falciparum K1) (UniProt P13922); experiment: Inhibition constant against wild-type PfDHFR (Plasmodium falciparum dihydrofolate reductase) at 750 uM; Inactive
Procedure, shortened: as §1, with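 “nM). […]” for “nM).”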

[8] = biological target: Bifunctional dihydrofolate reductase-thymidylate synthase (Plasmodium falciparum K1) (UniProt P13922); experiment: Inhibition constant for resistant mutant PfDHFR (Plasmodium falciparum dihydrofolate reductase) at 750 uM; Inactive
Procedure, shortened: as §1, with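 “nM). […]” for “nM).”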

[9] = biological target: Bifunctional dihydrofolate reductase-thymidylate synthase (Plasmodium falciparum K1) (UniProt P13922); experiment: Inhibition constant for PfDHFR (Plasmodium falciparum dihydrofolate reductase) with double (A16V + S108T) mutations at a concentration of 100 uM; Not active
Procedure, shortened: as §1, with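 “nM). […]” for “nM).”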

[10] = biological target: Bifunctional dihydrofolate reductase-thymidylate synthase (Plasmodium falciparum K1) (UniProt P13922); experiment: Inhibition constant for PfDHFR (Plasmodium falciparum dihydrofolate reductase) with quadruple (N51I + C59R + S108N + I164L) mutations; Not active
Procedure, shortened: as §1, with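 “nM). […]” for “nM).”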

[11] = biological target: Bifunctional dihydrofolate reductase-thymidylate synthase (Plasmodium falciparum K1) (UniProt P13922); experiment: Inhibition constant for PfDHFR (Plasmodium falciparum dihydrofolate reductase) with single A16V mutation at a concentration of 100 uM; Not active
Procedure, shortened: as §1, with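 “nM). […]” for “nM).”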

[12] = biological target: Bifunctional dihydrofolate reductase-thymidylate synthase (Plasmodium falciparum K1) (UniProt P13922); experiment: Inhibition constant for PfDHFR (Plasmodium falciparum dihydrofolate reductase) with single S108T mutation at a concentration of 100 uM; Not active
Procedure, shortened: as §1, with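 “nM). […]” for “nM).”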

[13] = biological target: Bifunctional dihydrofolate reductase-thymidylate synthase (Plasmodium falciparum K1) (UniProt P13922); experiment: Inhibition constant for PfDHFR (Plasmodium falciparum dihydrofolate reductase) with triple (C59R + S108N + I164L) mutations at a concentration of 100 uM; Not active
Procedure, shortened: as §1, with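 “nM). […]” for “nM).”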

[14] = biological target: Bifunctional dihydrofolate reductase-thymidylate synthase (Plasmodium falciparum K1) (UniProt P13922); experiment: Inhibition constant against wild-type PfDHFR (Plasmodium falciparum dihydrofolate reductase) at a concentration of 100 uM; Not active
Procedure, shortened: as §1, with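 “nM). […]” for “nM).”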

[15] = biological target: Bifunctional dihydrofolate reductase-thymidylate synthase (Plasmodium falciparum K1) (UniProt P13922); experiment: Inhibition constant for PfDHFR (Plasmodium falciparum dihydrofolate reductase) with double (A16V + S108T) mutations; Not active
Procedure, shortened: as §1, with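 “nM). […]” for “nM).”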

[16] = biological target: Bifunctional dihydrofolate reductase-thymidylate synthase (Plasmodium falciparum K1) (UniProt P13922); experiment: Inhibition constant for PfDHFR (Plasmodium falciparum dihydrofolate reductase) with single A16V mutation; Not active
Procedure, shortened: as §1, with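 “nM). […]” for “nM).”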

[17] = biological target: Bifunctional dihydrofolate reductase-thymidylate synthase (Plasmodium falciparum K1) (UniProt P13922); experiment: Inhibition constant for PfDHFR (Plasmodium falciparum dihydrofolate reductase) with single S108T mutation; Not active
Procedure, shortened: as §1, with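 “nM). […]” for “nM).”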

[18] = biological target: Bifunctional dihydrofolate reductase-thymidylate synthase (Plasmodium falciparum K1) (UniProt P13922); experiment: Inhibition constant for PfDHFR (Plasmodium falciparum dihydrofolate reductase) with triple (C59R + S108N + I164L) mutations; Not active
Procedure, shortened: as §1, with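 “nM). […]” for “nM).”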

[19] = biological target: Bifunctional dihydrofolate reductase-thymidylate synthase (Plasmodium falciparum K1) (UniProt P13922); experiment: Inhibition constant against wild-type PfDHFR (Plasmodium falciparum dihydrofolate reductase); Not active
Procedure, shortened: as §1, with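 “nM). […]” for “nM).”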

[20] = biological target: Bifunctional dihydrofolate reductase-thymidylate synthase (Plasmodium falciparum K1) (UniProt P13922); experiment: Inhibition constant against wild-type PfDHFR (Plasmodium falciparum dihydrofolate reductase); Inactive
Procedure, shortened: as §1, with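 “nM). […]” for “nM).”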

[21] = biological target: Bifunctional dihydrofolate reductase-thymidylate synthase (Plasmodium falciparum K1) (UniProt P13922); experiment: Inhibition constant for resistant mutant PfDHFR (Plasmodium falciparum dihydrofolate reductase); Inactive
Procedure, shortened: as §1, with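 “nM). […]” for “nM).”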

[22] = Determined the solubility of the compound; assay type: ADME; settings: read-out: S

Bifunctional dihydrofolate reductase-thymidylate synthase (Plasmodium falciparum K1, UniProt P13922, C59R/I164L/N51I/S108N), sequence (P13922 whole entry, looked up, stated change not applied): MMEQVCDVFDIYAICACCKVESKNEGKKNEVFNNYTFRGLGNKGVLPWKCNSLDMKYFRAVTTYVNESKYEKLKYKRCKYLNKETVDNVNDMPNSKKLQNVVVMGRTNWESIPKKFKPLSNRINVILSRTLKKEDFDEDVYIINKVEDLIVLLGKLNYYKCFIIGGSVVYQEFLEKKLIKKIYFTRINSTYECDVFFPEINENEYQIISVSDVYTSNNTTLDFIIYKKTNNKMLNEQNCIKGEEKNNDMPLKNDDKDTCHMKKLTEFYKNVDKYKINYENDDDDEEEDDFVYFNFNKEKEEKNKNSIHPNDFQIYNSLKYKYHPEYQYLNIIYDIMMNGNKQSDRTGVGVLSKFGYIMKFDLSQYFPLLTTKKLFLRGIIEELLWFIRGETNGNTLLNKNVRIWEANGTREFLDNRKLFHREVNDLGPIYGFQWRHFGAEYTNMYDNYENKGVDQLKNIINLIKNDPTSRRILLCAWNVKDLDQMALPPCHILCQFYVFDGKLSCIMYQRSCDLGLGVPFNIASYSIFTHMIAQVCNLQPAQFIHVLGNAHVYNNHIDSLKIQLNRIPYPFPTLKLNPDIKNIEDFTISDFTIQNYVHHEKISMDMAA
Bifunctional dihydrofolate reductase-thymidylate synthase (Plasmodium falciparum K1, UniProt P13922, A16V/S108T), sequence (P13922 whole entry, looked up, stated change not applied): as above
Bifunctional dihydrofolate reductase-thymidylate synthase (Plasmodium falciparum K1), sequence (P13922 whole entry, looked up): as the sequence (P13922 whole entry, looked up, stated change not applied) above
Bifunctional dihydrofolate reductase-thymidylate synthase (Plasmodium falciparum K1, UniProt P13922, C59R/I164L/S108N), sequence (P13922 whole entry, looked up, stated change not applied): as above
Bifunctional dihydrofolate reductase-thymidylate synthase (Plasmodium falciparum K1, UniProt P13922, S108T), sequence (P13922 whole entry, looked up, stated change not applied): as above
Bifunctional dihydrofolate reductase-thymidylate synthase (Plasmodium falciparum K1, UniProt P13922), sequence (P13922 whole entry): as the sequence (P13922 whole entry, looked up, stated change not applied) above
Bifunctional dihydrofolate reductase-thymidylate synthase (Plasmodium falciparum K1, UniProt P13922, A16V), sequence (P13922 whole entry A16V): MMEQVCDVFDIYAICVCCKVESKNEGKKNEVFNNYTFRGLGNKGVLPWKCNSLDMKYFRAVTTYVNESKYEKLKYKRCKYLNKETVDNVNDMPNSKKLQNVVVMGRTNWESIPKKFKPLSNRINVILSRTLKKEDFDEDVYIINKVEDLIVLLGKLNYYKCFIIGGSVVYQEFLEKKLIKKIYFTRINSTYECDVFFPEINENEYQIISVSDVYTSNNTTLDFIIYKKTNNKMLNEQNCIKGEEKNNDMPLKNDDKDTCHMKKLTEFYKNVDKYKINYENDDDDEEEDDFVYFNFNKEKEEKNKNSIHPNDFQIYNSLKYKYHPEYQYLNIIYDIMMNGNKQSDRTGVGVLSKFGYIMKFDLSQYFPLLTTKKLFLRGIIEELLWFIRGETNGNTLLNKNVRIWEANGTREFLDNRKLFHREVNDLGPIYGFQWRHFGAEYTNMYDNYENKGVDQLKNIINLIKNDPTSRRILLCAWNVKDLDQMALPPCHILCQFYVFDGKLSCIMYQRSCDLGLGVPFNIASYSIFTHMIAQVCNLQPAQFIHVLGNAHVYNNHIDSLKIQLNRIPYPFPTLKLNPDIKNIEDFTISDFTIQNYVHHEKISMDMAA

Row | Compound | Ki [1] [µM] | Ki [2] [µM] | Ki [3] [µM] | Ki [4] [µM] | Ki [5] [µM] | Ki [6] [µM] | further results
1 | N=C(S)N/N=C/c1ccc(Oc2ncc(C(F)(F)F)cc2Cl)cc1 | 34 | 9.3 | 6.8 | 2.3 | 12.5 | – | –
2 | NNc1nc2ccccc2nc1NN | 11.4 | 9.7 | 3.4 | 0.8 | 2.7 | 3.6 | –
3 | N=C(NO)c1ccc(CNC(=O)c2ccc(Cl)cc2)cc1 | 57 | 36.6 | 58 | 12.3 | 93 | 77.2 | –
4 | N/C(=N/O)c1ccc(Oc2c(Cl)cncc2Cl)cc1 | 6.2 | 27.8 | 23.6 | 16 | 24.4 | 25.2 | –
5 | Cc1nc(S)nc(O)c1Cc1c(F)cccc1Cl | – | – | – | – | – | – | IA [7]: inactive; IA [8]: inactive
6 | NC1=NC(c2ccccc2)C(C(=O)c2ccccc2)N1 (stereo not drawn) | – | – | – | – | – | – | NA [9]: inactive; NA [10]: inactive; NA [11]: inactive; NA [12]: inactive; NA [13]: inactive; NA [14]: inactive
7 | NC(=O)Nc1ccc(Cc2ccc(NC(N)=O)cc2)cc1 | – | – | – | – | – | – | NA [15]: inactive; NA [10]: inactive; NA [16]: inactive; NA [17]: inactive; NA [18]: inactive; NA [19]: inactive
8 | Sc1nnc(-c2ccccc2)c(-c2ccccc2)n1 | – | – | – | – | – | – | IA [20]: inactive; IA [21]: inactive
9 | C=CCNC(=S)NNC(=O)c1cccn(Cc2cccc(Cl)c2)c1=O | 17 | 10.6 | 13 | 1.7 | 10 | 15.2 | –
10 | N=C(NO)c1ccc(Oc2cc(Cl)cc(Cl)c2)c([N+](=O)[O-])c1 | 9.8 | 32.6 | 36.8 | 4.2 | 22.2 | – | –
11 | NC(=O)Nc1ccc(Oc2ncc(C(F)(F)F)cc2Cl)cc1 | – | – | – | – | – | – | NA [15]: inactive; NA [10]: inactive; NA [16]: inactive; NA [17]: inactive; NA [18]: inactive; NA [19]: inactive
12 | N/C(=N\O)c1cccc(CS(=O)(=O)c2ccc(Cl)cc2)c1 | 106 | 34.5 | 38 | 30 | 105 | 102 | –
13 | NC(=O)NC(=O)Cc1ccccc1 | – | – | – | – | – | – | NA [15]: inactive; NA [10]: inactive; NA [16]: inactive; NA [17]: inactive; NA [18]: inactive; NA [19]: inactive
14 | CNC(=O)Nc1ccc(Cc2ccc(NC(=O)NC)cc2)cc1 | – | – | – | – | – | – | NA [15]: inactive; NA [10]: inactive; NA [16]: inactive; NA [17]: inactive; NA [18]: inactive; NA [19]: inactive
15 | C/N=C(\S)NNC(=O)c1cccn(Cc2cccc(Cl)c2)c1=O | 13.6 | 19.4 | 5.9 | 1.8 | 7.1 | 11.3 | –
16 | N/N=C(\S)Nc1ccc(OCc2ccccc2)cc1 | 55.6 | 26.5 | 15.4 | 5.2 | 13.4 | 13.7 | –
17 | N=c1nc(N)nc(Nc2ccccc2)n1-c1ccccc1 | – | – | – | – | – | – | IA [20]: inactive; IA [21]: inactive
18 | NC(=S)N/N=C/c1ccccc1 [PHENYLTHIOSEMICARBAZONE] | 50 | 37.2 | 29.6 | 9 | 28.9 | 23.6 | –
19 | Nc1nccc(-c2csc(COc3ccc(Cl)cc3)n2)n1 | – | – | – | – | – | – | solubility [22]: 25 µM (≈ 7.97 µg/mL)
20 | COC(=O)c1sccc1-c1ccc(/C(C)=N/NC(N)=O)o1 | 19.7 | 16 | 15.3 | 4.2 | 7.5 | – | –
21 | CC1(C)N=C(N)N=C(N)N1c1ccc(Cl)cc1 [CYCLOGUANIL] | 2.13 | 0.73 | 0.57 | 0.0016 | 1.14 | – | –
22 | Oc1nnc(-c2ccccc2)c(-c2ccccc2)n1 | – | – | – | – | – | – | IA [20]: inactive; IA [21]: inactive
23 | C/C(=N\N=C(/N)S)c1ccc(Oc2c(Cl)cncc2Cl)cc1 | 2.1 | 1.5 | 0.7 | 1 | 0.6 | 0.9 | –
